Results taken from ChEMBL document CHEMBL2321819, “Design of potent poxvirus inhibitors of the heterodimeric processivity factor required for viral replication” (J Med Chem, 2013).
The source made the active and inactive calls. The rule behind the calls is not given here.

Key:
Vaccinia virus [1] = test: Antiviral activity against Vaccinia virus WR infected in African green monkey BSC1 cells after overnight incubation by crystal violet staining-based plaque reduction assay; assay type: functional, organism-based; settings: Orthopoxvirus vaccinia, BSC-1
[2] = Selectivity index, ratio of CC50 for African green monkey BSC1 cells to IC50 for Vaccinia virus WR; assay type: functional, BSC-1
BSC-1 [3] = test: (§1) Cytotoxicity against African green monkey BSC1 cells after 20 hrs by lactate dehydrogenase assay; assay type: cell-based; settings: chlorocebus aethiops, bsc-1, 20 h
Outline: (§2)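 Cytotoxicity in BSC-1 cells was measured by LDH release, with Neutral Red also used. Assays were run in triplicate and repeated at least twice. CC50 was obtained from a variable-slope four-parameter nonlinear regression fit. Values ≥100 μM were called not active.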

Vaccinia virus [4] = test: Antiviral activity against 5 MOI of Vaccinia virus WR infected in African green monkey BSC1 cells assessed as decrease in virus-induced cytopathicity at 1 uM after 8 hrs relative to vehicle-treated control; assay type: functional, organism-based; settings: Orthopoxvirus vaccinia, BSC-1
BSC-1 [5] = test: Inhibition of 1 MOI of Vaccinia virus WR DNA polymerase processivity factor A20NT100-D4 complex infected in African green monkey BSC1 cells assessed as decrease in E3 protein level at 1 uM after 8 hrs by Western blotting analysis; assay type: cell-based
BSC-1 [6] = test: Inhibition of 5 MOI of Vaccinia virus WR DNA polymerase processivity factor A20NT100-D4 complex coexpressing recombinant L1 protein infected in African green monkey BSC1 cells assessed as reduction in EGFP expression at 1 uM after 8 hrs by fluorescence microscopic analysis; assay type: cell-based
BSC-1 [7] = test: Inhibition of 1 MOI of Vaccinia virus WR DNA polymerase processivity factor A20NT100-D4 complex infected in African green monkey BSC1 cells assessed as decrease in BrdU incorporation at 1 uM after 4 to 8 hrs by DAPI staining-based confocal microscopic analysis; assay type: cell-based
BSC-1 [8] = test: Inhibition of 1 MOI of Vaccinia virus WR DNA polymerase processivity factor A20NT100-D4 complex infected in African green monkey BSC1 cells assessed as decrease in A4 protein level after 12 hrs by Western blotting analysis; assay type: cell-based
Vaccinia virus [9] = test: Antiviral activity against 5 MOI of Vaccinia virus WR infected in African green monkey BSC1 cells assessed as decrease in virus-induced cytopathicity at 1 uM after 8 hrs relative to cidofovir; assay type: functional, organism-based; settings: Orthopoxvirus vaccinia, BSC-1
[10] = as §1; assay type: cell-based, BSC-1; settings: chlorocebus aethiops, BSC-1 cells; outline: as §2
BSC-1 [11] = test: Inhibition of 5 MOI of Vaccinia virus WR DNA polymerase processivity factor A20NT100-D4 complex coexpressing recombinant L1 protein infected in African green monkey BSC1 cells assessed as reduction in EGFP expression at 100 uM after 8 hrs by fluorescence microscopic analysis; assay type: cell-based

`Cc1ccc2c(Sc3ccc(C(=O)O)cc3)c(C(=O)O)[nH]c2c1` gave an IC50 (Vaccinia virus [1]) of no less than 100 µM.

Compound `Cc1ccc2c(Sc3cccc(F)c3)c(C(=O)O)[nH]c2c1` has an IC50 (Vaccinia virus [1]) of 69 µM.

With `Cc1ccc2c(Sc3cc(Cl)cc(Cl)c3)c(C(=O)O)[nH]c2c1` the “Ratio CC50/IC50” value [2] was 11, the CC50 (BSC-1 [3]) was 75 µM and the IC50 (Vaccinia virus [1]) was 7 µM.

For `Cc1cccc2[nH]c(C(=O)OC(C)C)c(Sc3ccc(Cl)cc3)c12`, the IC50 (Vaccinia virus [1]) was no less than 100 µM.

In the case of `Cc1ccc2[nH]c(C(=O)OCc3ccccc3)c(Sc3ccc(Cl)cc3)c2c1`, the IC50 (Vaccinia virus [1]) is reported as no less than 100 µM.

`COC(=O)c1[nH]c2ccc(C)cc2c1Sc1ccc(Cl)cc1` showed an IC50 (Vaccinia virus [1]) of no less than 100 µM.

`Cc1ccc2c(Sc3ccccc3)c(C(=O)O)[nH]c2c1` showed an IC50 (Vaccinia virus [1]) of no less than 100 µM.

Work on `Cc1cccc2[nH]c(C(=O)O)c(Sc3ccc([N+](=O)[O-])cc3)c12` yielded an IC50 (Vaccinia virus [1]) of no less than 100 µM.

`Cc1ccc2[nH]c(C(=O)O)c(Sc3ccc(Cl)cc3)c2c1` showed an IC50 (Vaccinia virus [1]) of 46 µM.

In the case of `CCn1c(C(=O)OC)c(Sc2ccc(Cl)cc2)c2cc(C)ccc21`, the IC50 (Vaccinia virus [1]) is reported as 39 µM.

In the case of `Cc1ccc2c(c1)c(Sc1ccc(Cl)cc1)c(C(=O)O)n2C`, the IC50 (Vaccinia virus [1]) is reported as no less than 100 µM.

Compound `Cc1ccc(C)c2c(Sc3ccc(Cl)cc3)c(C(=O)O)[nH]c12` has an IC50 (Vaccinia virus [1]) of 50 µM.

With `Cc1ccc2c(Sc3cc(Cl)cc(Cl)c3)c(CC(N)=O)[nH]c2c1` the “Ratio CC50/IC50” value [2] was 570, the CC50 (BSC-1 [3]) was 26 µM and the IC50 (Vaccinia virus [1]) was 0.046 µM.

In the case of `CCc1ccc2c(Sc3cc(Cl)cc(Cl)c3)c(C(=O)O)[nH]c2c1`, the IC50 (Vaccinia virus [1]) is reported as 9 µM.

In the case of `COC(=O)c1[nH]c2cc(C)ccc2c1Sc1ccccc1`, the IC50 (Vaccinia virus [1]) is reported as 10 µM.

With `O=C(O)c1[nH]c2ccccc2c1Sc1ccc(Cl)cc1` the IC50 (Vaccinia virus [1]) was no less than 100 µM.

Work on `Cc1cccc2[nH]c(C(=O)Oc3ccccc3)c(Sc3ccc(Cl)cc3)c12` yielded an IC50 (Vaccinia virus [1]) of no less than 100 µM.

Compound `Cc1cccc2[nH]c(C(=O)O)c(Sc3ccc(Cl)cc3)c12` has an IC50 (Vaccinia virus [1]) of 86 µM.

With `CCOC(=O)c1[nH]c2ccc(C)cc2c1Sc1ccc(Cl)cc1` the IC50 (Vaccinia virus [1]) was no less than 100 µM.

Compound `Cc1ccc2c(Sc3ccc(C(F)(F)F)cc3)c(C(=O)O)[nH]c2c1` has an IC50 (Vaccinia virus [1]) of 33 µM.

For `Cc1cccc2[nH]c(C(=O)O)c(Sc3cc(Cl)c(Cl)cc3Cl)c12`, the IC50 (Vaccinia virus [1]) was 18 µM.

For `CCn1c(C(=O)O)c(Sc2ccc(Cl)cc2)c2cc(C)ccc21`, the IC50 (Vaccinia virus [1]) was 86 µM.

`Cc1ccc2c(Sc3cccc(Cl)c3)c(C(=O)O)[nH]c2c1` gave an IC50 (Vaccinia virus [1]) of 51 µM.

`Cc1ccc2c(Sc3ccc(Cl)cc3Cl)c(C(=O)O)[nH]c2c1` showed an IC50 (Vaccinia virus [1]) of 37 µM.

Work on `Cc1ccc2[nH]c(C(=O)Oc3ccccc3)c(Sc3ccc(Cl)cc3)c2c1` yielded an IC50 (Vaccinia virus [1]) of no less than 100 µM.

Compound `Cc1cccc2c(Sc3ccc(Cl)c(Cl)c3)c(C(=O)O)[nH]c12` has an IC50 (Vaccinia virus [1]) of 35 µM.

In the case of `Cc1ccc2c(Sc3cc(Cl)cc(Cl)c3)c(CCC(N)=O)[nH]c2c1`, the Activity (Vaccinia virus [4]) is reported as “Active”, the inhibition (BSC-1 [5]) is reported as “Active” and the “Ratio CC50/IC50” value [2] is reported as 374. The CC50 (BSC-1 [3]) was 16 µM, the IC50 (Vaccinia virus [1]) was 0.042 µM and the inhibition (BSC-1 [6]) was “Active”. The inhibition (BSC-1 [7]) was “Active”, the inhibition (BSC-1 [8]) was “Dose-dependent effect” and the Activity (Vaccinia virus [9]) was “Active”.

`Cc1ccc(Sc2c(C(=O)O)[nH]c3cc(C)ccc23)cc1` gave an IC50 (Vaccinia virus [1]) of no less than 100 µM.

Compound `Cc1ccc2c(Sc3ccc(C(F)(F)F)cc3[N+](=O)[O-])c(C(=O)O)[nH]c2c1` has an IC50 (Vaccinia virus [1]) of no less than 100 µM.

Compound `Cc1ccc(Sc2c(C(=O)O)[nH]c3cccc(C)c23)cc1` has an IC50 (Vaccinia virus [1]) of no less than 100 µM.

Work on `COc1cccc2[nH]c(C(=O)O)c(Sc3ccc(Cl)cc3)c12` yielded an IC50 (Vaccinia virus [1]) of no less than 100 µM.

In the case of `Cc1ccc2c(Sc3ccc(Cl)cc3)c(C(=O)O)[nH]c2c1`, the IC50 (Vaccinia virus [1]) is reported as 82 µM.

With `O=C(O)c1[nH]c2ccccc2c1Sc1cc(Cl)cc(Cl)c1` the IC50 (Vaccinia virus [1]) was 43 µM.

Compound `CNC(=O)c1[nH]c2cc(C)ccc2c1Sc1cc(Cl)cc(Cl)c1` has an IC50 (Vaccinia virus [1]) of no less than 100 µM.

With `O=C(O)c1[nH]c2cc(Cl)ccc2c1Sc1ccc(Cl)cc1` the IC50 (Vaccinia virus [1]) was 47 µM.

For `CCc1ccc2c(Sc3ccc(Cl)c(Cl)c3)c(C(=O)O)[nH]c2c1`, the IC50 (Vaccinia virus [1]) was 42 µM.

`CCCCCCNC(=O)CCc1[nH]c2cc(C)ccc2c1Sc1cc(Cl)cc(Cl)c1` showed a CC50 (BSC-1 [3]) of 27 µM and an IC50 (Vaccinia virus [1]) of no less than 100 µM.

Work on `COC(=O)c1[nH]c2cccc(C)c2c1Sc1ccc(Cl)cc1` yielded an IC50 (Vaccinia virus [1]) of 21 µM.

In the case of `COC(=O)c1[nH]c2cc(C)ccc2c1Sc1cc(Cl)cc(Cl)c1`, the IC50 (Vaccinia virus [1]) is reported as no less than 100 µM.

For `COC(=O)c1[nH]c2cc(C)ccc2c1Sc1ccc(Cl)cc1`, the IC50 (Vaccinia virus [1]) was 19 µM.

With `CCc1ccc2c(Sc3ccc(Cl)cc3)c(C(=O)O)[nH]c2c1` the IC50 (Vaccinia virus [1]) was 36 µM.

For `Cc1ccc2c(Sc3cc(Cl)c(Cl)cc3Cl)c(C(=O)O)[nH]c2c1`, the IC50 (Vaccinia virus [1]) was 25 µM.

`Cc1ccc2c(Sc3cc(Cl)cc(Cl)c3)c(CCCC(N)=O)[nH]c2c1` showed a CC50 at 20 h [10] of no less than 100 µM and an IC50 (Vaccinia virus [1]) of 0.208 µM.

`Cc1ccc2c(Sc3ccc(Cl)c(Cl)c3)c(C(=O)O)[nH]c2c1` showed an IC50 (Vaccinia virus [1]) of 34 µM.

Compound `CCOC(=O)c1[nH]c2cccc(C)c2c1Sc1ccc(Cl)cc1` has an IC50 (Vaccinia virus [1]) of no less than 100 µM.

`O=C(O)c1[nH]c2cc(F)ccc2c1Sc1ccc(Cl)cc1` gave an IC50 (Vaccinia virus [1]) of 40 µM.

`COC(=O)c1[nH]c2c(C)cccc2c1Sc1ccc(Cl)cc1` gave an IC50 (Vaccinia virus [1]) of 23 µM.

Compound `Cc1ccc2c(Sc3ccc(Br)cc3)c(C(=O)O)[nH]c2c1` has an IC50 (Vaccinia virus [1]) of no less than 100 µM.

`Cc1cccc2c(Sc3cc(Cl)c(Cl)cc3Cl)c(C(=O)O)[nH]c12` gave an IC50 (Vaccinia virus [1]) of 21 µM.

Work on `Cc1cccc2c(Sc3ccc(Cl)cc3)c(C(=O)O)[nH]c12` yielded an IC50 (Vaccinia virus [1]) of 74 µM.

`O=C(O)c1[nH]c2cc(Br)ccc2c1Sc1ccc(Cl)cc1` gave an IC50 (Vaccinia virus [1]) of 51 µM.

`COC(=O)c1c(Sc2ccc(Cl)cc2)c2cc(C)ccc2n1C` showed an IC50 (Vaccinia virus [1]) of no less than 100 µM.

Work on `COc1ccc(Sc2c(C(=O)O)[nH]c3cccc(C)c23)cc1` yielded an IC50 (Vaccinia virus [1]) of no less than 100 µM.

With `Nc1ccn(C[C@@H](CO)OCP(=O)(O)O)c(=O)n1` the inhibition (BSC-1 [11]) was “Active”.

`Cc1ccc2[nH]c(C(=O)OC(C)C)c(Sc3ccc(Cl)cc3)c2c1` showed an IC50 (Vaccinia virus [1]) of no less than 100 µM.

`Cc1cccc2[nH]c(C(=O)OCc3ccccc3)c(Sc3ccc(Cl)cc3)c12` gave an IC50 (Vaccinia virus [1]) of no less than 100 µM.

In the case of `Cc1ccc2c(Sc3cc(Cl)cc(Cl)c3)c(CCC(=O)O)[nH]c2c1`, the “Ratio CC50/IC50” value [2] is reported as 152, the CC50 (BSC-1 [3]) is reported as 36 µM and the IC50 (Vaccinia virus [1]) is reported as 0.244 µM.

Compound `COc1ccc(Sc2c(C(=O)O)[nH]c3cc(C)ccc23)cc1` has an IC50 (Vaccinia virus [1]) of no less than 100 µM.

With `COC(=O)c1ccc(Sc2c(C(=O)O)[nH]c3cccc(C)c23)cc1` the IC50 (Vaccinia virus [1]) was no less than 100 µM.
